# From PubChem BioAssay
# This is a sample that favours compounds with a hit; in the whole collection about 3.3% have one here.
# ABCB6 inh MLPCN: blocks the human ABCB6 transporter. K562-ABCB6 porphyrin accumulation, flow cytometry, 1 h; hits give low values. actives 0.19% (n = 360,000). Q9NP58. AID 602162. fluorescence ratio to DMSO, % at 10 µM;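 active means fluorescence ratio to DMSO below 75%, the collection mean minus 3 SD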;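 further: signal is porphyrin accumulated inside mitochondria; lower ratio means ABCB6 inhibition with less porphyrin fluorescence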
# Arrestin-AP2 inh: blocks beta-arrestin peptide binding to AP2 adaptin; FITC-arrestin peptide / GST-AP2 beads, flow cytometry; AP2 beta2 appendage carries R879A mutation; inhibition, % at 10 µM; actives 0.31% (n = 340,000); AID 504490;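 active means inhibition above a set limit, near 3 SD of compounds lacking own fluorescence, cut at about 54% in these data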
#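 system = GST-tagged AP2 beta2-adaptin appendage (R879A) on 4 µm glutathione beads | reagent = FITC-labelled arrestin peptide probe, 50 nM final | schedule = compound with beads 12 min RT, then probe 1 h RT | signal = HyperCyt-sampled flow cytometry, FL1 channel, ex 488/em 535 nm | read-out = percent response from loss of bead-bound FITC fluorescence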
# Myeloid diff MLP: myeloid differentiation induction | actives 1% (n = 360,000) | calls only at 10 µM | AID 624256 | ER-HoxA9 myeloid progenitors, lysozyme-GFP differentiation, flow cytometry;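 active means normalized GFP-positive differentiation at or above the plate's own cutoff, the solvent-only control mean plus 3 SD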;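 further: cells exposed to compound for four days before flow analysis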
# NRP1-CendR mod: modulators of CendR peptide binding to human neuropilin-1 | actives 0.85% (n = 360,000) | AID 602438 | FAM-RPARPAR peptide binding to NRP-1, fluorescence polarization | inhibition, % at 25 µM | O14786;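 active means inhibition or corrected inhibition above about 18%, plus a signal ratio from 0.5 to 1.5, limit read from the data, passing the limit was not always enough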
# ATG4B inh: ATG4B (human) cysteine protease inhibition; Q9Y4P1; ATG4B cleavage of LC3-PLA2, NBD-HPC fluorescence, 1 h; inhibition, % at 8.33 µM; actives 0.51% (n = 340,000); AID 504462; in the data active means inhibition above about 40%
# Exocytosis inh: blocks lytic granule exocytosis. TALL-104 LAMP-1 surface exposure, flow cytometry; cells stimulated with thapsigargin and PMA. inhibition, % at 10 µM. actives 0.66% (n = 360,000). AID 651702;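 active means inhibition above about 55%, limit read from the data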
# Arr AP2 CP1: inhibitors of human beta-arrestin and AP2 interaction; shares compounds with Arrestin-AP2 inh; GST-AP2 beads, FITC arrestin peptide binding, flow cytometry; GST-fused beta2-adaptin appendage, R879A mutant; inhibition, % at 10 µM; actives 2% (n = 1,300); AID 504908;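 active means inhibition above a set limit, roughly 3 SD of non-fluorescent compound noise, cut at about 38% in these data; inactive means inhibition at or below that limit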;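 further: loss of bead fluorescence from 50 nM FITC arrestin peptide bound to appendage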
# GST-FITC bead: counter-screen for beta-arrestin AP2 inhibitors: GST-GSH bead binding. GST-fluorescein binding to GSH beads, fluorescence. shares compounds with Arrestin-AP2 inh. actives 2% (n = 1,300). inhibition, % at 10 µM;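 active means inhibition above 50%, about 3 SD of the inhibition seen with non-fluorescent compounds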;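 further: fluorescein maleimide labelled GST captured on 4 micron glutathione beads; higher means more loss of bead fluorescence from quenching or blocked binding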
# Numbers stand for hits; - = inactive; ? = inconclusive; . = not tested or not shown.
SMILES,ABCB6 inh MLPCN,Arrestin-AP2 inh,Myeloid diff MLP,NRP1-CendR mod,ATG4B inh,Exocytosis inh,Arr AP2 CP1,GST-FITC bead
Cc1cccc(C)c1NC(=O)CN(C)C(=O)c1cccc(NS(=O)(=O)c2ccccc2)c1,-,59,-,-,-,-,-,-
Cc1ccc(Cl)cc1NC(=S)N1CCCCCC1,-,-,-,-,-,-,.,.
O=C(CSc1nnnn1-c1ccccc1)Nc1ncc(Cc2ccccc2Cl)s1,-,-,-,-,-,-,.,.
COc1ccc(NC(=O)c2ccco2)cc1NC(=O)c1ccccc1[N+](=O)[O-],-,55,-,-,-,-,-,-
CCOC(=O)C1=C(COC(=O)COc2ccc(Br)cc2)NC(=O)NC1C (centres undefined),-,-,-,-,-,-,-,-
Cc1ccccc1NC(=O)NC(N)=O,-,-,-,-,-,-,.,.
O=C1CC(SC(=S)C2CCCC2=O)C(=O)N1 (centres undefined),-,.,-,-,.,-,.,.
CCOc1ccccc1N1CC(C(=O)NNC(=O)c2cc(OC)c(OC)c(OC)c2)CC1=O (centres undefined),-,-,-,-,-,-,.,.
Cc1cc(C)c(C)c(S(=O)(=O)NC2CCCCC2)c1C,-,-,-,-,-,-,.,.
Cc1cc(S(=O)(=O)NC(C)C)ccc1OCC(=O)Nc1ccc2c(c1)OCCO2,-,63.1,.,-,-,-,-,-
CCOc1ccccc1CN1CCN(C/C=C/c2ccc(OC)cc2)CC1CCO (centres undefined),-,-,-,-,-,-,.,.
COc1cc2c(cc1NC(=O)Nc1ccc(F)cc1)oc1ccccc12,-,-,-,-,-,-,-,-
COc1ccc(C(=O)NCCN2CCN(C(=O)c3ccc(OC)c(OC)c3)CC2)cc1OC,-,-,-,-,-,-,.,.
Cc1c(C(=O)N/N=C/c2ccc(N(C)C)cc2)[nH]c2ccc(Cl)cc12,-,90.2,.,-,-,-,-,-
CN(C)c1ccc(NC(=O)COC(=O)Cn2nnc3ccccc32)cc1,-,61.1,-,-,-,-,-,-
Cc1cc(Br)ccc1OCCNCc1ccccc1,-,55.9,-,-,-,-,-,-
CCCCc1cc(=O)oc2c(CN3CCN(C)CC3)c(O)ccc12,-,54.5,-,-,-,-,-,-
CC(C)NC(=O)N(C)C[C@H]1Oc2ccc(NS(=O)(=O)c3ccc(F)cc3)cc2C(=O)N([C@H](C)CO)C[C@@H]1C,-,-,-,-,-,-,.,.
O=C(CSc1nnc(-c2ccc(F)cc2)o1)N1CCN(C(=O)c2ccco2)CC1,-,-,?,-,-,-,.,.
O=C(Nc1c(-c2ccc3c(c2)OCO3)[nH][nH]c1=O)c1ccccc1,-,.,-,-,.,-,.,.
Cc1cccc(OC(C)C(=O)Nc2ccc3c(c2)OCCO3)c1 (centres undefined),-,-,-,-,-,-,-,-
CCCCCN1CC(=O)N2Cc3[nH]c4ccccc4c3C[C@H]2C1=O,-,-,-,-,-,-,.,.
O=C(Nc1ccccc1)Oc1ccccc1N1CCOCC1,-,66.1,-,-,-,-,-,-
COc1ccc(Cc2nnc(SCC(=O)N3CCCCC3)o2)cc1,-,-,-,-,-,-,.,.
CCOc1ccc(C(=O)NC(=S)Nc2ccc(NC(=O)c3ccco3)c(C)c2)cc1[N+](=O)[O-],-,100,-,-,-,-,-,-
COCCNC(=O)NC(=O)COC(=O)c1cc([N+](=O)[O-])ccc1Sc1nc(C)cs1,-,-,-,-,-,-,.,.
COc1ccc(-c2cnc3nc[nH]c(=O)c3n2)cc1,-,-,-,-,-,-,.,.
COc1ccccc1CN1CC(C(=O)NCc2cc(F)cc(C(F)(F)F)c2)CCC1=O (centres undefined),-,-,-,-,-,?,-,-
